Test system: Fibroblast
Assay: Multiplex assay against human fibroblast
Assay type: toxicity, cell-based
Procedure, shortened: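 Imaging took place on a CQ1 microscope at 37°C and 5% CO2 once compound had been added to live cells stained at seeding with Hoechst33342, BioTracker Green Microtubule Cytoskeleton Dye, MitoTracker Red and Annexin V Alexa Fluor 680. CellPathfinder machine-learning gating classed cells as Hoechst high-intensity objects or normal cells, classed normal cells as having healthy, pyknosed or fragmented nuclei, and classed pyknosed cells as mitotic or apoptotic. Tubulin, mitochondrial-mass and membrane-permeability phenotypes are per cents of the healthy-nucleus cells.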

[1] = 12 h, 1 µM, compound concentration 1 uM, replicate 1
[2] = 12 h, 1 µM, compound concentration 1 uM, replicate 2
[3] = 12 h, 10 µM, compound concentration 10 uM, replicate 1
[4] = 12 h, 10 µM, compound concentration 10 uM, replicate 2
[5] = 24 h, 1 µM, compound concentration 1 uM, replicate 1
[6] = 24 h, 1 µM, compound concentration 1 uM, replicate 2
[7] = 24 h, 10 µM, compound concentration 10 uM, replicate 1
[8] = 24 h, 10 µM, compound concentration 10 uM, replicate 2
[9] = 48 h, 1 µM, compound concentration 1 uM, replicate 1
[10] = 48 h, 1 µM, compound concentration 1 uM, replicate 2
[11] = 48 h, 10 µM, compound concentration 10 uM, replicate 1
[12] = 48 h, 10 µM, compound concentration 10 uM, replicate 2

O=C(Cc1ccc(-c2ccc(OCCN3CCOCC3)cc2)cn1)NCc1ccccc1 [TIRBANIBULIN]
Population Apoptotic (%) [1]: 71%
Population Fragmented Nuclei (%) [1]: 20%
Population Healthy Nuclei (%) [1]: 47%
Population Hoechst High Intensity Objects (%) [1]: 16%
Population Membrane Permeable-Phenotype (%) [1]: 18%
Population Mitochondria Different-Phenotype (%) [1]: 9%
Population Mitotic Cells (%) [1]: 28%
Population Normal (%) [1]: 83%
Population Pyknosed Nuclei (%) [1]: 31%
Population Tubulin-Different-Phenotype (%) [1]: 12%
Total Cell Count [1]: 80
Population Apoptotic (%) [2]: 0%
Population Fragmented Nuclei (%) [2]: 5%
Population Healthy Nuclei (%) [2]: 90%
Population Hoechst High Intensity Objects (%) [2]: 12%
Population Membrane Permeable-Phenotype (%) [2]: 9%
Population Mitochondria Different-Phenotype (%) [2]: 21%
Population Mitotic Cells (%) [2]: 100%
Population Normal (%) [2]: 87%
Population Pyknosed Nuclei (%) [2]: 4%
Total Cell Count [2]: 108
Population Apoptotic (%) [3]: 66%
Population Fragmented Nuclei (%) [3]: 30%
Population Healthy Nuclei (%) [3]: 39%
Population Hoechst High Intensity Objects (%) [3]: 15%
Population Membrane Permeable-Phenotype (%) [3]: 17%
Population Mitochondria Different-Phenotype (%) [3]: 13%
Population Mitotic Cells (%) [3]: 33%
Population Normal (%) [3]: 84%
Population Pyknosed Nuclei (%) [3]: 29%
Population Tubulin-Different-Phenotype (%) [3]: 28%
Total Cell Count [3]: 134
Population Apoptotic (%) [4]: 50%
Population Fragmented Nuclei (%) [4]: 13%
Population Healthy Nuclei (%) [4]: 78%
Population Hoechst High Intensity Objects (%) [4]: 10%
Population Membrane Permeable-Phenotype (%) [4]: 4%
Population Mitochondria Different-Phenotype (%) [4]: 19%
Population Mitotic Cells (%) [4]: 50%
Population Normal (%) [4]: 89%
Population Pyknosed Nuclei (%) [4]: 7%
Population Tubulin-Different-Phenotype (%) [4]: 12%
Total Cell Count [4]: 81
Population Apoptotic (%) [5]: 57%
Population Fragmented Nuclei (%) [5]: 29%
Population Healthy Nuclei (%) [5]: 44%
Population Hoechst High Intensity Objects (%) [5]: 14%
Population Membrane Permeable-Phenotype (%) [5]: 37%
Population Mitochondria Different-Phenotype (%) [5]: 9%
Population Mitotic Cells (%) [5]: 42%
Population Normal (%) [5]: 85%
Population Pyknosed Nuclei (%) [5]: 26%
Population Tubulin-Different-Phenotype (%) [5]: 18%
Total Cell Count [5]: 84
Population Apoptotic (%) [6]: 61%
Population Fragmented Nuclei (%) [6]: 16%
Population Healthy Nuclei (%) [6]: 66%
Population Hoechst High Intensity Objects (%) [6]: 9%
Population Membrane Permeable-Phenotype (%) [6]: 6%
Population Mitochondria Different-Phenotype (%) [6]: 44%
Population Mitotic Cells (%) [6]: 38%
Population Normal (%) [6]: 90%
Population Pyknosed Nuclei (%) [6]: 17%
Population Tubulin-Different-Phenotype (%) [6]: 10%
Total Cell Count [6]: 155
Population Apoptotic (%) [7]: 54%
Population Fragmented Nuclei (%) [7]: 42%
Population Healthy Nuclei (%) [7]: 37%
Population Hoechst High Intensity Objects (%) [7]: 13%
Population Membrane Permeable-Phenotype (%) [7]: 17%
Population Mitochondria Different-Phenotype (%) [7]: 8%
Population Mitotic Cells (%) [7]: 45%
Population Normal (%) [7]: 86%
Population Pyknosed Nuclei (%) [7]: 20%
Population Tubulin-Different-Phenotype (%) [7]: 35%
Total Cell Count [7]: 138
Population Apoptotic (%) [8]: 66%
Population Fragmented Nuclei (%) [8]: 19%
Population Healthy Nuclei (%) [8]: 57%
Population Hoechst High Intensity Objects (%) [8]: 10%
Population Membrane Permeable-Phenotype (%) [8]: 10%
Population Mitochondria Different-Phenotype (%) [8]: 40%
Population Mitotic Cells (%) [8]: 33%
Population Normal (%) [8]: 89%
Population Pyknosed Nuclei (%) [8]: 23%
Population Tubulin-Different-Phenotype (%) [8]: 13%
Total Cell Count [8]: 82
Population Apoptotic (%) [9]: 50%
Population Fragmented Nuclei (%) [9]: 40%
Population Healthy Nuclei (%) [9]: 47%
Population Hoechst High Intensity Objects (%) [9]: 14%
Population Membrane Permeable-Phenotype (%) [9]: 31%
Population Mitochondria Different-Phenotype (%) [9]: 2%
Population Mitotic Cells (%) [9]: 50%
Population Normal (%) [9]: 85%
Population Pyknosed Nuclei (%) [9]: 12%
Population Tubulin-Different-Phenotype (%) [9]: 7%
Total Cell Count [9]: 94
Population Apoptotic (%) [10]: 71%
Population Fragmented Nuclei (%) [10]: 35%
Population Healthy Nuclei (%) [10]: 59%
Population Hoechst High Intensity Objects (%) [10]: 10%
Population Membrane Permeable-Phenotype (%) [10]: 18%
Population Mitochondria Different-Phenotype (%) [10]: 7%
Population Mitotic Cells (%) [10]: 28%
Population Normal (%) [10]: 89%
Population Pyknosed Nuclei (%) [10]: 4%
Population Tubulin-Different-Phenotype (%) [10]: 15%
Total Cell Count [10]: 170
Population Apoptotic (%) [11]: 48%
Population Fragmented Nuclei (%) [11]: 38%
Population Healthy Nuclei (%) [11]: 34%
Population Hoechst High Intensity Objects (%) [11]: 17%
Population Membrane Permeable-Phenotype (%) [11]: 21%
Population Mitochondria Different-Phenotype (%) [11]: 7%
Population Mitotic Cells (%) [11]: 51%
Population Normal (%) [11]: 82%
Population Pyknosed Nuclei (%) [11]: 26%
Population Tubulin-Different-Phenotype (%) [11]: 29%
Total Cell Count [11]: 143
Population Apoptotic (%) [12]: 66%
Population Fragmented Nuclei (%) [12]: 44%
Population Healthy Nuclei (%) [12]: 53%
Population Membrane Permeable-Phenotype (%) [12]: 15%
Population Mitochondria Different-Phenotype (%) [12]: 5%
Population Mitotic Cells (%) [12]: 33%
Population Pyknosed Nuclei (%) [12]: 2%
Population Tubulin-Different-Phenotype (%) [12]: 22%
Total Cell Count [12]: 164

Cn1nc(C(F)(F)F)cc1-c1cnc(N2CCc3cc(S(=O)(=O)Nc4c(F)cc(Cl)cc4F)cc(N4CCCC4=O)c32)nc1 [TP-020]
Population Apoptotic (%) [1]: 69%
Population Fragmented Nuclei (%) [1]: 20%
Population Healthy Nuclei (%) [1]: 59%
Population Hoechst High Intensity Objects (%) [1]: 13%
Population Membrane Permeable-Phenotype (%) [1]: 35%
Population Mitochondria Different-Phenotype (%) [1]: 4%
Population Mitotic Cells (%) [1]: 30%
Population Normal (%) [1]: 86%
Population Pyknosed Nuclei (%) [1]: 20%
Population Tubulin-Different-Phenotype (%) [1]: 58%
Total Cell Count [1]: 241
Population Apoptotic (%) [2]: 42%
Population Fragmented Nuclei (%) [2]: 56%
Population Healthy Nuclei (%) [2]: 26%
Population Hoechst High Intensity Objects (%) [2]: 34%
Population Membrane Permeable-Phenotype (%) [2]: 45%
Population Mitochondria Different-Phenotype (%) [2]: 18%
Population Mitotic Cells (%) [2]: 57%
Population Normal (%) [2]: 65%
Population Pyknosed Nuclei (%) [2]: 17%
Population Tubulin-Different-Phenotype (%) [2]: 72%
Total Cell Count [2]: 63
Population Apoptotic (%) [3]: 65%
Population Fragmented Nuclei (%) [3]: 30%
Population Healthy Nuclei (%) [3]: 57%
Population Hoechst High Intensity Objects (%) [3]: 7%
Population Membrane Permeable-Phenotype (%) [3]: 13%
Population Mitochondria Different-Phenotype (%) [3]: 1%
Population Mitotic Cells (%) [3]: 35%
Population Normal (%) [3]: 92%
Population Pyknosed Nuclei (%) [3]: 11%
Population Tubulin-Different-Phenotype (%) [3]: 3%
Total Cell Count [3]: 192
Population Apoptotic (%) [4]: 33%
Population Fragmented Nuclei (%) [4]: 62%
Population Healthy Nuclei (%) [4]: 28%
Population Hoechst High Intensity Objects (%) [4]: 41%
Population Membrane Permeable-Phenotype (%) [4]: 10%
Population Mitochondria Different-Phenotype (%) [4]: 0%
Population Mitotic Cells (%) [4]: 66%
Population Normal (%) [4]: 58%
Population Pyknosed Nuclei (%) [4]: 8%
Population Tubulin-Different-Phenotype (%) [4]: 10%
Total Cell Count [4]: 60
Population Apoptotic (%) [5]: 51%
Population Fragmented Nuclei (%) [5]: 19%
Population Healthy Nuclei (%) [5]: 57%
Population Hoechst High Intensity Objects (%) [5]: 9%
Population Membrane Permeable-Phenotype (%) [5]: 25%
Population Mitochondria Different-Phenotype (%) [5]: 4%
Population Mitotic Cells (%) [5]: 48%
Population Normal (%) [5]: 90%
Population Pyknosed Nuclei (%) [5]: 23%
Population Tubulin-Different-Phenotype (%) [5]: 55%
Total Cell Count [5]: 246
Population Apoptotic (%) [6]: 57%
Population Fragmented Nuclei (%) [6]: 57%
Population Healthy Nuclei (%) [6]: 26%
Population Hoechst High Intensity Objects (%) [6]: 36%
Population Membrane Permeable-Phenotype (%) [6]: 18%
Population Mitochondria Different-Phenotype (%) [6]: 27%
Population Mitotic Cells (%) [6]: 42%
Population Normal (%) [6]: 63%
Population Pyknosed Nuclei (%) [6]: 16%
Population Tubulin-Different-Phenotype (%) [6]: 27%
Total Cell Count [6]: 66
Population Apoptotic (%) [7]: 42%
Population Fragmented Nuclei (%) [7]: 22%
Population Healthy Nuclei (%) [7]: 66%
Population Hoechst High Intensity Objects (%) [7]: 10%
Population Membrane Permeable-Phenotype (%) [7]: 7%
Population Mitochondria Different-Phenotype (%) [7]: 1%
Population Mitotic Cells (%) [7]: 57%
Population Normal (%) [7]: 89%
Population Tubulin-Different-Phenotype (%) [7]: 2%
Total Cell Count [7]: 188
Population Apoptotic (%) [8]: 50%
Population Fragmented Nuclei (%) [8]: 52%
Population Healthy Nuclei (%) [8]: 35%
Population Hoechst High Intensity Objects (%) [8]: 38%
Population Membrane Permeable-Phenotype (%) [8]: 8%
Population Mitochondria Different-Phenotype (%) [8]: 0%
Population Mitotic Cells (%) [8]: 50%
Population Normal (%) [8]: 61%
Population Pyknosed Nuclei (%) [8]: 11%
Population Tubulin-Different-Phenotype (%) [8]: 25%
Total Cell Count [8]: 55
